# Experimental data published in ChEMBL document CHEMBL4043246, “Discovery of novel [1,2,4]triazolo[4,3-a]quinoxaline aminophenyl derivatives as BET inhibitors for cancer treatment” (Bioorg Med Chem Lett, 2017).
# Assays:
# [1] = molecular target: Bromodomain testis-specific protein (Homo sapiens) (UniProt Q58F21); assay: Inhibition of human partial length BRDT BD1 (N21 to E137 residues) expressed in bacterial expression system assessed as residual activity at 500 nM relative to control by BROMOscan assay
# [2] = Stability in rat liver microsomes assessed as parent compound remaining after 30 mins; type: ADME, microsome; details: read-out: Stability
# Procedure, shortened: (§1)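 Incubated in vitro with mouse, rat or human liver microsomes for 30 minutes. Result expressed as percent of parent compound remaining.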
# Rattus norvegicus [3] = assay: Tmax in rat at 20 mg/kg, po; type: ADME, organism-based; details: in vivo
# Procedure, shortened: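 Rat pharmacokinetics after a single intravenous dose of 2 mg/kg or oral doses of 5 mg/kg and 20 mg/kg. Reported parameters are Tmax, Cmax, T1/2, AUCt, AUC∞, CL, Vss and F(%). CL, Vss and F come from the intravenous/oral 2 and 5 mg/kg arms.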
# [4] = molecular target: Bromodomain-containing protein 7 (Homo sapiens) (UniProt Q9NPI1); assay: Inhibition of human partial length BRD7 (L125 to R254 residues) expressed in mammalian expression system assessed as residual activity at 500 nM relative to control by BROMOscan assay
# [5] = molecular target: Bromodomain testis-specific protein (Homo sapiens) (UniProt Q58F21); assay: Inhibition of human partial length BRDT BD2 (K250 to E382 residues) expressed in bacterial expression system assessed as residual activity at 500 nM relative to control by BROMOscan assay
# [6] = molecular target: Bromodomain-containing protein 3 (Homo sapiens) (UniProt Q15059); assay: Inhibition of human partial length BRD3 BD2 (G306 to P416 residues) expressed in bacterial expression system assessed as residual activity at 500 nM relative to control by BROMOscan assay
# [7] = molecular target: Bromodomain-containing protein 3 (Homo sapiens) (UniProt Q15059); assay: Inhibition of human partial length BRD3 BD1 (P24 to E144 residues) expressed in bacterial expression system assessed as residual activity at 500 nM relative to control by BROMOscan assay
# [8] = molecular target: T1, Bromodomain-containing protein 4 (Homo sapiens, UniProt O60885); assay: Inhibition of BRD4 in human TY82 cells assessed as decrease in c-MYC expression level after 24 hrs by Western blot analysis; type: cell-based
# Procedure, shortened: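 Ty-82 cells at 70% confluency were treated with varying compound concentrations for 24 h. Samples were run on 12% SDS-PAGE and transferred to nitrocellulose. Membranes were blocked in PBS/1% BSA/0.1% Tween 20 for 1 h, probed with c-MYC antibodies, and detected by chemiluminescence.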
# [9] = molecular target: T1, Bromodomain-containing protein 4; assay: Inhibition of BRD4 BD1-BD2 (unknown origin) using tetraacetylated histone peptide as substrate after 2 hrs by alphascreen assay
# [10] = molecular target: Bromodomain and WD repeat-containing protein 1 (Homo sapiens) (UniProt Q9NSI6); assay: Inhibition of human partial length WDR9 BD2 (A1310 to E1430 residues) expressed in bacterial expression system assessed as residual activity at 500 nM relative to control by BROMOscan assay
# [11] = molecular target: T1, Bromodomain-containing protein 4; assay: Binding affinity to BRD4 BD1 (unknown origin)
# [12] = molecular target: Protein polybromo-1 (Homo sapiens) (UniProt Q86U86); assay: Inhibition of human partial length PBRM1 BD5 (S645 to D766 residues) expressed in bacterial expression system assessed as residual activity at 500 nM relative to control by BROMOscan assay
# [13] = molecular target: Bromodomain adjacent to zinc finger domain protein 2B (Homo sapiens) (UniProt Q9UIF8); assay: Inhibition of human partial length BAZ2B (S2054 to S2168 residues) expressed in bacterial expression system assessed as residual activity at 500 nM relative to control by BROMOscan assay
# Peregrin (Homo sapiens) = Peregrin (Homo sapiens) (UniProt P55201); assay: Inhibition of human partial length BRPF1 (E627 to G740 residues) expressed in bacterial expression system assessed as residual activity at 500 nM relative to control by BROMOscan assay
# [14] = molecular target: Transcription initiation factor TFIID subunit 1-like (Homo sapiens) (UniProt Q8IZX4); assay: Inhibition of human partial length TAF1L BD2 (Q1523 to D1654 residues) expressed in bacterial expression system assessed as residual activity at 500 nM relative to control by BROMOscan assay
# [15] = AUCt in rat at 20 mg/kg, po; type: ADME, organism-based; details: in vivo
# Procedure, shortened: (§2)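 Rat pharmacokinetics with single dosing, either intravenous at 2 mg/kg or oral at 5 or 20 mg/kg. AUC is reported both to the last time point (AUCt) and extrapolated to infinity, in ug.hr/mL.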
# [16] = molecular target: T1, Bromodomain-containing protein 4; assay: Inhibition of human partial length BRD4 BD2 (K333 to E460 residues) expressed in bacterial expression system assessed as residual activity at 500 nM relative to control by BROMOscan assay
# THP-1 = assay: Antiproliferative activity against human THP1 cells; type: functional, cell-based
# Rattus norvegicus [17] = assay: AUCinfinity in rat at 20 mg/kg, po; type: ADME, organism-based; parameters: dose 20 mg/kg, time infinity, route oral; details: in vivo; procedure, shortened: as §2
# [18] = molecular target: Histone acetyltransferase KAT2B (Homo sapiens) (UniProt Q92831); assay: Inhibition of human partial length PCAF (G715 to D831 residues) expressed in bacterial expression system assessed as residual activity at 500 nM relative to control by BROMOscan assay
# [19] = Cell cycle arrest in human TY82 cells assessed as accumulation at sub-G1 phase at 3 uM after 24 hrs by DAPI staining based assay (reference value: 6%); type: functional
# Rattus norvegicus [20] = assay: Cmax in rat at 20 mg/kg, po; type: ADME, organism-based; parameters: dose 20 mg/kg, route oral; details: in vivo
# Procedure, shortened: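 Peak plasma level after single oral dosing in rat at 5 or 20 mg/kg. Cmax is given in mg/mL as printed, with Tmax in hours.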
# [21] = molecular target: Bromodomain and PHD finger-containing protein 3 (Homo sapiens) (UniProt Q9ULD4); assay: Inhibition of human partial length BRPF3 (E588 to G701 residues) expressed in bacterial expression system assessed as residual activity at 500 nM relative to control by BROMOscan assay
# [22] = molecular target: E3 ubiquitin-protein ligase TRIM33 (Homo sapiens) (UniProt Q9UPN9); assay: Inhibition of human partial length TRIM33-phd-bromo (D882 to A1087 residues) expressed in bacterial expression system assessed as residual activity at 500 nM relative to control by BROMOscan assay
# [23] = molecular target: T1, Bromodomain-containing protein 4; assay: Binding affinity to BRD4 BD2 (unknown origin)
# [24] = molecular target: Histone acetyltransferase KAT2A (Homo sapiens) (UniProt Q92830); assay: Inhibition of human partial length GCN5L2 (E726 to K837 residues) expressed in bacterial expression system assessed as residual activity at 500 nM relative to control by BROMOscan assay
# [25] = molecular target: SWI/SNF-related matrix-associated actin-dependent regulator of chromatin subfamily A member 4 (Homo sapiens) (UniProt P51532); assay: Inhibition of human partial length SMARCA4 (A1448 to S1575 residues) expressed in bacterial expression system assessed as residual activity at 500 nM relative to control by BROMOscan assay
# [26] = Stability in mouse liver microsomes assessed as parent compound remaining after 30 mins; type: ADME, microsome; details: read-out: Stability; procedure, shortened: as §1
# [27] = molecular target: Nucleosome-remodeling factor subunit BPTF (Homo sapiens) (UniProt Q12830); assay: Inhibition of human partial length FALZ (S2791 to H2911 residues) expressed in bacterial expression system assessed as residual activity at 500 nM relative to control by BROMOscan assay
# Chain of Bromodomain-containing protein 3 (Homo sapiens) (Q15059 2-726 limits assumed): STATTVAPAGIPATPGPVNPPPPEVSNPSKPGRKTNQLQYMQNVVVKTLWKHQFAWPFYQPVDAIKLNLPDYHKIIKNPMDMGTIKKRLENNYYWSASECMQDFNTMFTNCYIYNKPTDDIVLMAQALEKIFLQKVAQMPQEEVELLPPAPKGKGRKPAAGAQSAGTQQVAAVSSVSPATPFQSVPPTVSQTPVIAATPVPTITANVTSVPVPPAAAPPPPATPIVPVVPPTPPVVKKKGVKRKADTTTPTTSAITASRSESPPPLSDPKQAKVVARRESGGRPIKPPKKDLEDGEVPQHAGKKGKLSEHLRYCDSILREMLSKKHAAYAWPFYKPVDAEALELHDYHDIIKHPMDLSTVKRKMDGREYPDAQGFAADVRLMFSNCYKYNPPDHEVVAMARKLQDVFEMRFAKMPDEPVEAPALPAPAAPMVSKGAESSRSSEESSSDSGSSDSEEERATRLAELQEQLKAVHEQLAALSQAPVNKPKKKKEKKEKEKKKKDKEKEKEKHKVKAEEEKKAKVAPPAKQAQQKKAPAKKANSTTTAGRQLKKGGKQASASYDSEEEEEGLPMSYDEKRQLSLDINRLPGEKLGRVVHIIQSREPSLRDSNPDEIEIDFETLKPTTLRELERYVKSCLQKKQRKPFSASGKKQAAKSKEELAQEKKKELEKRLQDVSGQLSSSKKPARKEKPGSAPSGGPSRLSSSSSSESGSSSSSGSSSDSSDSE
# Chain of Protein polybromo-1 (Homo sapiens) (Q86U86 whole entry, the tested form may be a part): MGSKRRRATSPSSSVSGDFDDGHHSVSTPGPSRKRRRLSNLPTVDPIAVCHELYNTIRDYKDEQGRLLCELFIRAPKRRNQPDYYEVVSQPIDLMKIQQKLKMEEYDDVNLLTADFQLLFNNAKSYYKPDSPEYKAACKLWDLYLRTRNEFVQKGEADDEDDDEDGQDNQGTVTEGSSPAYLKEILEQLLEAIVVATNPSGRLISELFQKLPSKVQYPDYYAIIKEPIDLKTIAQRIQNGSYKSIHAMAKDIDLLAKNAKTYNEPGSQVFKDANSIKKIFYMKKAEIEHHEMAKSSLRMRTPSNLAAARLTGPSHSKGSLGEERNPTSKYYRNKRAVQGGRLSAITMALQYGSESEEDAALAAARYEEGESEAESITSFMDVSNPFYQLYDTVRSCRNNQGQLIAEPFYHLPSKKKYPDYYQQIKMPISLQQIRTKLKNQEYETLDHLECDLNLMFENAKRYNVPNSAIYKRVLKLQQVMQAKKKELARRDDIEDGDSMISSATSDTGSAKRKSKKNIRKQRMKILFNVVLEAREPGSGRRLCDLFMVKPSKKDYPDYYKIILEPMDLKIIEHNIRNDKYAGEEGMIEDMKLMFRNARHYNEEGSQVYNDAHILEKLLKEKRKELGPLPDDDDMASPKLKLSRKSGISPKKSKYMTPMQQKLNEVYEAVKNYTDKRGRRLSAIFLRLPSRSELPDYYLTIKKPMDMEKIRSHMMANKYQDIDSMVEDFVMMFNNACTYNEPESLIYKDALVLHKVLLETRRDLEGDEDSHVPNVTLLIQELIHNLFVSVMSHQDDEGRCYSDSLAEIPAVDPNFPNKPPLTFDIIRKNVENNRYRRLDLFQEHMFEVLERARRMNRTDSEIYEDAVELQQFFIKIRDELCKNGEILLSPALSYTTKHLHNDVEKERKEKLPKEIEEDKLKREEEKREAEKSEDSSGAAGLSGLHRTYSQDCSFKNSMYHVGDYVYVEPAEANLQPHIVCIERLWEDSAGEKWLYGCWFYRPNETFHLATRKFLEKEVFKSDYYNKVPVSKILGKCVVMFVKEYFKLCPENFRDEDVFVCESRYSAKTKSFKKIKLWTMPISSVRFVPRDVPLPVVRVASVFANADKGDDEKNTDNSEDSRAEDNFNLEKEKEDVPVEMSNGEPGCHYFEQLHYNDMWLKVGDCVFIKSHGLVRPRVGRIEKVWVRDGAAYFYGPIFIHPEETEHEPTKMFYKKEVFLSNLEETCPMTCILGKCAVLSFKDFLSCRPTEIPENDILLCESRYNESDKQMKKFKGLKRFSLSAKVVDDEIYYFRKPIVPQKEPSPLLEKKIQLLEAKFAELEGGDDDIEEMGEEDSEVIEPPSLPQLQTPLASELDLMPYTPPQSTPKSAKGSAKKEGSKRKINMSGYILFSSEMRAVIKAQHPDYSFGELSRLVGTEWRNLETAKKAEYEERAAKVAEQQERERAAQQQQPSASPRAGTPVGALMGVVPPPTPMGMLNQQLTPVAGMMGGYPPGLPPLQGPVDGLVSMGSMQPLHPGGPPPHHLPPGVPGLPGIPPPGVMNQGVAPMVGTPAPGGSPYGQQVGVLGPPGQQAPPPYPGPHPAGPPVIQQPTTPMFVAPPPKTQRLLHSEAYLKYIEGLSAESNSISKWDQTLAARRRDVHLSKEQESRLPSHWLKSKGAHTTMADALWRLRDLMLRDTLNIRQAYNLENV
# Chain of Bromodomain-containing protein 7 (Homo sapiens) (Q9NPI1 whole entry, the tested form may be a part): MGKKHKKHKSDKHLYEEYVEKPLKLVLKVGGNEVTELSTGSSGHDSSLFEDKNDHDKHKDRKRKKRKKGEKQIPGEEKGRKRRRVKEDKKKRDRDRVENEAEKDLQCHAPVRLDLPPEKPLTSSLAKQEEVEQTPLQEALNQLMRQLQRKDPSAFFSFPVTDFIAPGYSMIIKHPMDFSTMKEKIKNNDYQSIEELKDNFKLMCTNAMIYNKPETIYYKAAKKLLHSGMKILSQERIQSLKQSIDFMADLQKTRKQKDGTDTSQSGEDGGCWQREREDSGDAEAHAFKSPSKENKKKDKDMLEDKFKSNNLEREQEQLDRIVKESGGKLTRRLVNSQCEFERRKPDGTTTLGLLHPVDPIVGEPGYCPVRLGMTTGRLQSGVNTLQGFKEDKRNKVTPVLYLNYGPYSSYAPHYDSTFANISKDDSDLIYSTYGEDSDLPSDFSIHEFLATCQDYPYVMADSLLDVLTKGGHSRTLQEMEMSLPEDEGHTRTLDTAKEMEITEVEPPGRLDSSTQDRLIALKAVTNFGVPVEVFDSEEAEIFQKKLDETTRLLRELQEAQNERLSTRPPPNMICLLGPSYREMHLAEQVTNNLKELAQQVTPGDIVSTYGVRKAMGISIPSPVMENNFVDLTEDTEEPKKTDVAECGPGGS
# Chain of E3 ubiquitin-protein ligase TRIM33 (Homo sapiens) (Q9UPN9 whole entry, the tested form may be a part): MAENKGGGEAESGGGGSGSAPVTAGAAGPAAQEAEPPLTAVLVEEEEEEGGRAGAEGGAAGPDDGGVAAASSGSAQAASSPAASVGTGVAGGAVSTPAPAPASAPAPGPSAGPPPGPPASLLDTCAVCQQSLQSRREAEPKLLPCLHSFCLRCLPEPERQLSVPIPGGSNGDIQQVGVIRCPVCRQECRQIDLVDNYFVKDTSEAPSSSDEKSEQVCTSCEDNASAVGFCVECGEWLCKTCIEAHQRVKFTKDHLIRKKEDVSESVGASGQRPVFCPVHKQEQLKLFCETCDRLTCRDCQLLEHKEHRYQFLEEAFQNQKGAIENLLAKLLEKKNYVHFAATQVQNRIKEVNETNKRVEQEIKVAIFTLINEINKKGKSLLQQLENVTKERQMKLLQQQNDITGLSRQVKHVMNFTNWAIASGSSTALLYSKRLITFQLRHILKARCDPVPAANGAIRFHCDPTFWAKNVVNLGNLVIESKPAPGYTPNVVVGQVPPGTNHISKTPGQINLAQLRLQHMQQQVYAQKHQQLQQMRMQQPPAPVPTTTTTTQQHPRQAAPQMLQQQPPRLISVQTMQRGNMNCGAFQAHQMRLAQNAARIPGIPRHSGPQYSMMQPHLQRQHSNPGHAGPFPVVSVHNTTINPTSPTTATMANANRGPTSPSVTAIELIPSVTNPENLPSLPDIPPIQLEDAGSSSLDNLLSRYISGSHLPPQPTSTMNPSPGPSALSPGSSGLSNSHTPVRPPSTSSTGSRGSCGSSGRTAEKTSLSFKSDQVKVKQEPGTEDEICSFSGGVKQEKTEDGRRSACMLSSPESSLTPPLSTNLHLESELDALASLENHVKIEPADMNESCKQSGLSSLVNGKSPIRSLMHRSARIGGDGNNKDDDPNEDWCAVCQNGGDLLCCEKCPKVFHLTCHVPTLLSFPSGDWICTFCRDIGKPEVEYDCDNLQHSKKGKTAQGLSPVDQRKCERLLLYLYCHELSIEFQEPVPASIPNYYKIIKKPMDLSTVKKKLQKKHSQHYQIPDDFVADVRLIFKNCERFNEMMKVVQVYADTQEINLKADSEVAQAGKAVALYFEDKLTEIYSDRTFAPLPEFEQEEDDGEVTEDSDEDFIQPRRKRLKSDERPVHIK
# Chain of Histone acetyltransferase KAT2A (Homo sapiens) (Q92830 2-837 limits assumed): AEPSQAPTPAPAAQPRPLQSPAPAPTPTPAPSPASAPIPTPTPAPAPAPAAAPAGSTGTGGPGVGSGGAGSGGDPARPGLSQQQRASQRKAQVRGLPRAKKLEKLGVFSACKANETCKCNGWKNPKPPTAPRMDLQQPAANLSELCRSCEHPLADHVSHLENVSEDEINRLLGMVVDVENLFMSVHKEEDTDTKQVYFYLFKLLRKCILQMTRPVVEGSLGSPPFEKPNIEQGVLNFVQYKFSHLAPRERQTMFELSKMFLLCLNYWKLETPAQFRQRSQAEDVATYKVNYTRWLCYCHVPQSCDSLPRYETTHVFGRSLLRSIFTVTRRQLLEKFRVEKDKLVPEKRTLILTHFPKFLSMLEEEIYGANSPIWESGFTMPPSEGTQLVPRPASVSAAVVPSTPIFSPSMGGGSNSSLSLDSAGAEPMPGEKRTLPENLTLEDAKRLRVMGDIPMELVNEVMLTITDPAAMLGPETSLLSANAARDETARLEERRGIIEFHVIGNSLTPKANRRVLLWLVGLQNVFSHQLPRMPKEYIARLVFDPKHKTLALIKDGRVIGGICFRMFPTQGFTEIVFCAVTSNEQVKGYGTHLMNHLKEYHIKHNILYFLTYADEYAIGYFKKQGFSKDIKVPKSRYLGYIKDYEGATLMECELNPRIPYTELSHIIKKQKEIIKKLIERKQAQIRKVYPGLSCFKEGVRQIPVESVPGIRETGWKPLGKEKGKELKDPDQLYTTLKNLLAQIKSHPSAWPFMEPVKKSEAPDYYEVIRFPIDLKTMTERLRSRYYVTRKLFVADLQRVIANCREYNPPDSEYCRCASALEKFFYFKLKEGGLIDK
compound,measurement,setting,value
Cc1nnc2c(Nc3cccc(CNC(=O)C(C)C)c3)nc3ccccc3n12,Activity,[1],19%
same,remaining at 0.5 h,[2],5%
same,Tmax,Rattus norvegicus [3],1.3 h
same,Activity,[4],80%
same,Activity,[5],14%
same,Activity,[6],30%
same,Activity,[7],11%
same,inhibition,[8],Dose-dependent effect
same,IC50,[9],68 nM
same,Activity,[10],100%
same,Kd,[11],27 nM
same,Activity,[12],84%
same,Activity,[13],93%
same,Activity,Peregrin (Homo sapiens),37%
same,Activity,[14],83%
same,AUC(0-t),[15],20600 ng·h/mL
same,Activity,[16],16%
same,IC50,THP-1,1600 nM
same,AUC,Rattus norvegicus [17],25300 ng·h/mL
same,Activity,[18],91%
same,Activity,[19],4%
same,Cmax,Rattus norvegicus [20],4600 ng/mL
same,Activity,[21],87%
same,Activity,[22],100%
same,Kd,[23],9 nM
same,Activity,[24],100%
same,Activity,[25],100%
same,remaining at 0.5 h,[26],0.024%
same,Activity,[27],90%
